The subject of one assay is Bacillus spizizenii. Put plainly: Antibacterial activity against Bacillus subtilis ATCC 6633 by disk diffusion method. Type of assay: functional.
The subject of a further assay is Brevibacillus brevis. Put plainly: Antibacterial activity against Bacillus brevis by disk diffusion method. Type of assay: functional. In general terms: Agar diffusion results depend on both activity and mobility in agar.
Another assay has as its system Pseudomonas aeruginosa. The assay can be described thus: Antibacterial activity against Pseudomonas aeruginosa DSM 22644 incubated for 24 hrs by disk diffusion method. Type of assay: functional. An outline of the steps:
(§1)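 Standard control strains from the DSMZ collection (Braunschweig): E. coli and B. subtilis as common environmental strains, and S. aureus and P. aeruginosa as human pathogenic clinical strains. Run by the authors' previously described procedure.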

The next assay has as its system Escherichia coli. The assay can be described thus: Antibacterial activity against Escherichia coli DSM 1116 incubated for 24 hrs by disk diffusion method. The class given is functional. An outline of the steps:
as §1

The next assay relates to Staphylococcus aureus. The assay can be described thus: Antibacterial activity against Staphylococcus aureus DSM 799 incubated for 24 hrs by disk diffusion method. The class given is functional. An outline of the steps:
as §1

A further assay deals with Bacillus subtilis. The assay can be described thus: Antibacterial activity against Bacillus subtilis DSM 1088 incubated for 24 hrs by disk diffusion method. Type of assay: functional. An outline of the steps: as §1
For assay [1], the system named is THP-1. The assay can be described thus: Cytotoxicity against human THP1 cells assessed as reduction in cell survival by measuring inhibition of mitochondrial metabolic activity at 0.01 to 100 uM after 48 hrs by resazurin assay. The class given is functional, cell-based. The method in brief: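 Human acute monocytic leukemia THP-1 cells, in vitro. Resazurin-based read-out measures inhibition of mitochondrial metabolic activity.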
A general note: Alamar Blue is a resazurin reagent that responds to reducing activity.

The subject of assay [2] is THP-1. The assay can be described thus: Cytotoxicity against human THP1 cells assessed as reduction in cell survival by measuring inhibition of intracellular ATP level at 0.01 to 100 uM after 48 hrs by ATPlite assay. Type of assay: functional, cell-based. The method in brief: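 THP-1 human acute monocytic leukemia cells, in vitro. ATPlite luminescence measures depletion of cytoplasmic ATP.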
(In ATP-based viability assays light output follows the ATP content of the culture.)

≈ marks a conversion by molar mass, not a printed value. Calls of active or inactive are those of the source. The rule behind the calls is not given here.

Turning to `CCCCCCCCCCCCCCCCCC[C@H](C)C(=O)C1=C2C3=COC(C)=CC3=CC(=O)[C@]2(C)OC1=O`, the minimum inhibitory concentration (MIC) in the assay with Bacillus spizizenii and in the assay on Brevibacillus brevis was 5 µg/mL (≈ 9.28 µM) each time.
With `CN[C@@H]1[C@H](O[C@H]2[C@H](O[C@H]3[C@H](O)[C@@H](O)[C@H](N=C(N)N)[C@@H](O)[C@@H]3N=C(N)N)O[C@@H](C)[C@]2(O)C=O)O[C@@H](CO)[C@H](O)[C@H]1O` [STREPTOMYCIN], the MIC (commonly the lowest concentration found to suppress growth) against Pseudomonas aeruginosa (DSM 22644, 24 h) stood at 10 µg/mL (≈ 17.2 µM); with Escherichia coli (DSM 1116, 24 h), 1 µg/mL (≈ 1.72 µM); in the assay on Staphylococcus aureus (DSM 799, 24 h) it was 5 µg/mL (≈ 8.6 µM); in the assay on Bacillus subtilis (DSM 1088, 24 h) it was 5 µg/mL (≈ 8.6 µM).
Turning to GENTAMICIN, the MIC in the assay with Pseudomonas aeruginosa, against Escherichia coli, with Staphylococcus aureus and against Bacillus subtilis was 1 µg/mL throughout.
With `CC[C@H](C)C(=O)[C@H]1C(=O)O[C@@]2(C)C(=O)C=C3C=C(C)OC[C@H]3[C@H]12`, the minimal inhibitory concentration (MIC) was greater than 10 µg/mL in the assay with Pseudomonas aeruginosa (DSM 22644, 24 h); 5 µg/mL (≈ 15.7 µM) against Escherichia coli (DSM 1116, 24 h); greater than 10 µg/mL in the assay with Staphylococcus aureus (DSM 799, 24 h); greater than 10 µg/mL in the assay on Bacillus subtilis (DSM 1088, 24 h). The result with THP-1 [1] and in the assay with THP-1 [2] was inactive.
As for `CC[C@H](C)C1=C2C(=O)O[C@@]3(C)C(=O)C=C4C=C(C)O[C@@H](O1)[C@@]4(O)[C@@]23O`, the MIC is greater than 10 µg/mL against Pseudomonas aeruginosa (DSM 22644, 24 h); 1 µg/mL (≈ 2.87 µM) against Escherichia coli (DSM 1116, 24 h); greater than 10 µg/mL in the assay with Staphylococcus aureus (DSM 799, 24 h); 0.1 µg/mL (≈ 0.287 µM) in the assay on Bacillus subtilis (DSM 1088, 24 h). Moreover, the result in the assay on THP-1 [1] and in the assay on THP-1 [2] was inactive.
Take `CC[C@H](C)C(=O)[C@@H]1C(=O)O[C@@]2(C)C(=O)C=C3C=C(C)OC=C3[C@@H]12`: the MIC with Pseudomonas aeruginosa (DSM 22644, 24 h) was greater than 10 µg/mL; against Escherichia coli (DSM 1116, 24 h) it was greater than 10 µg/mL; with Staphylococcus aureus (DSM 799, 24 h), 5 µg/mL (≈ 15.8 µM); against Bacillus subtilis (DSM 1088, 24 h), greater than 10 µg/mL. For the same molecule, the result with THP-1 [1] and in the assay on THP-1 [2] was inactive.
Regarding `CC[C@H](C)C(=O)[C@H]1C(=O)O[C@@]2(C)C(=O)C=C3C=C(C)OC=C3[C@H]12` [CHERMESINONE B], the MIC in the assay on Pseudomonas aeruginosa (DSM 22644, 24 h) is greater than 10 µg/mL; with Escherichia coli (DSM 1116, 24 h) it was greater than 10 µg/mL; against Staphylococcus aureus (DSM 799, 24 h) it was greater than 10 µg/mL; in the assay with Bacillus subtilis (DSM 1088, 24 h), greater than 10 µg/mL. The outcome in the assay on THP-1 [1] and in the assay on THP-1 [2] was inactive.

The values are drawn from ChEMBL document CHEMBL4425087, “Antibacterial Azaphilones from an Endophytic Fungus, Colletotrichum sp. BS4” (2016).
